Assay [1] relates to CC-1. Nature of the assay: Percent of growth inhibition of Cell line CC-1(Cervix) by the compound. The format is functional, Homo sapiens. In a few lines: (§1)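 Carcinoma cell lines were seeded at 2000–4000 cells/well and dosed the next day at 10 µM against a DMSO control. After 72 h cells were TCA-fixed, SRB-stained and the dye solubilized in Tris-HCl, then OD was read. Triplicates were averaged, and % inhibition = (1 − treated/control OD) × 100.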

For another assay, the system named is Caov-3 cell line. Nature of the assay: Percent of growth inhibition of Cell line Caov-3(Ovarian) by the compound. Type of assay: functional, Homo sapiens. In a few lines:
as §1

The test system of another assay is SK-OV-3. Nature of the assay: Percent of growth inhibition of Cell line SKOV-3(Ovarian) by the compound. The format is functional, Homo sapiens. An outline of the steps:
as §1

The next assay has as its system SiHa. As to the kind of experiment: Percent of growth inhibition of Cell line SiHa (Cervix) by the compound. The format is functional, Homo sapiens. In a few lines:
as §1

The test system of a further assay is SCC-2. Nature of the assay: Percent of growth inhibition of Cell line SCC-2(Head and Neck) by the compound. The format is functional, Homo sapiens. In a few lines:
as §1

The subject of the next assay is SCC-38. As to the kind of experiment: Percent of growth inhibition of Cell line SCC-38(Head and Neck) by the compound. The format is functional, Homo sapiens. In a few lines: as §1
In the next assay the test system is SW 962. As to the kind of experiment: Percent of growth inhibition of Cell line SW962 (Vulvar) by the compound. The format is functional, Homo sapiens. In a few lines: as §1
Another assay has as its system SW 954. Nature of the assay: Percent of growth inhibition of Cell line SW954 (Vulvar) by the compound. The format is functional, Homo sapiens. An outline of the steps: as §1
For assay [2], the system named is CC-1. Nature of the assay: Percent inhibition of CC-1 cervical cell proliferation. Type of assay: functional, Homo sapiens. An outline of the steps: as §1
Assay [3] has as its target T1, Retinoic acid receptor alpha (Homo sapiens, UniProt P10276).
T1 sequence (P10276 whole entry): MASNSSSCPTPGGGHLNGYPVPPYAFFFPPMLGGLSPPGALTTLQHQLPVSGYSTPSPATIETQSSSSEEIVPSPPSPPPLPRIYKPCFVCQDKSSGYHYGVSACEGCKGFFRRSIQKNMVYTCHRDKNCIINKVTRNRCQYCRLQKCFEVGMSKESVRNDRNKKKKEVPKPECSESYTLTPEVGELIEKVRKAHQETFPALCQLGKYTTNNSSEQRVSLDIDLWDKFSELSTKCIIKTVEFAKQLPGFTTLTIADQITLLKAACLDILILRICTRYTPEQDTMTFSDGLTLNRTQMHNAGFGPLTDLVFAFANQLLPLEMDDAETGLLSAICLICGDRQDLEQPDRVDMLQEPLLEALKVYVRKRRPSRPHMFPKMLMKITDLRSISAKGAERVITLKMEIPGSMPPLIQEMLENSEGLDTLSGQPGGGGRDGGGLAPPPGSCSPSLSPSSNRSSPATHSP
Nature of the assay: Transcriptional activation in CV-1 cells expressing human Retinoic acid receptor alpha. The format is functional, cell-based. In a few lines: (§2)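 CV-1 cells were cotransfected with a human RAR or mouse RXR subtype vector, βRARE-tk-CAT reporter and β-gal internal control. Retinoids were applied at 10^-10–10^-5 M (0.1% DMSO) for 24 h, then CAT/β-gal was measured by ELISA. Potency is the concentration giving half of the agent's own maximal activity. Triplicates were run in at least two experiments.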

Assay [4] addresses T2, Retinoic acid receptor alpha (Homo sapiens) (UniProt P10276).
T2 sequence (whole entry): T1 sequence (P10276 whole entry)
As to the kind of experiment: Percent transcriptional activation relative to 9-cis RA in CV-1 cells expressing Retinoic acid receptor RAR alpha. The format is functional, cell-based. An outline of the steps:
(§3)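 CV-1 cells were transiently cotransfected with a human RARα/β/γ or mouse RXRα/β/γ expression vector (100 ng), βRARE-tk-CAT reporter (500 ng) and β-gal control (100 ng). Retinoids (10^-10–10^-5 M, 0.1% DMSO) were added 16–18 h later for 24 h, and CAT and β-gal were read by ELISA. Efficacy = maximal activity ÷ 9-cis-RA maximal activity. Triplicates were run in at least two experiments.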

The target in assay [5] is T3, Retinoic acid receptor beta (Homo sapiens, UniProt P10826).
T3 sequence (P10826 whole entry): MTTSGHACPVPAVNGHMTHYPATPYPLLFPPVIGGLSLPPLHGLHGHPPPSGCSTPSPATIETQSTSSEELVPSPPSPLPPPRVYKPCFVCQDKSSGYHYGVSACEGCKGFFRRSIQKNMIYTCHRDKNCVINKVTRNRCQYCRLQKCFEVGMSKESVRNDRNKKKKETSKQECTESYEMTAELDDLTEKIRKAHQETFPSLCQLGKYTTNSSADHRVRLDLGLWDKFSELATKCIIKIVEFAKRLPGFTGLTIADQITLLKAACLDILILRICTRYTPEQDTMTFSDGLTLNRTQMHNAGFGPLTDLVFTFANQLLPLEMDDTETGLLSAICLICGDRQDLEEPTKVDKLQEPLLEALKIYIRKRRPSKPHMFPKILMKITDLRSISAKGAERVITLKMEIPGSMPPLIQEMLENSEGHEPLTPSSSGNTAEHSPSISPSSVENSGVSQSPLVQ
Nature of the assay: Transcriptional activation in CV-1 cells expressing Retinoic acid receptor RAR beta. Type of assay: functional, cell-based. In a few lines: as §2

Assay [6] has as its target T4, Retinoic acid receptor beta (Homo sapiens) (UniProt P10826).
T4 sequence (whole entry): T3 sequence (P10826 whole entry)
As to the kind of experiment: Percent transcriptional activation relative to 9-cis RA in CV-1 cells expressing Retinoic acid receptor RAR beta. The format is functional, cell-based. In a few lines: as §3

A short description of assay [7]: Transcriptional activation in CV-1 cells expressing Retinoic acid receptor RAR gamma. Type of assay: functional, cell-based. As to conditions: Homo sapiens. An outline of the steps:
as §2

Assay [8] can be described thus: Percent transcriptional activation relative to 9-cis RA in CV-1 cells expressing Retinoic acid receptor RAR gamma. The format is functional, Homo sapiens. An outline of the steps: as §3
In assay [9] the target is T5, Retinoic acid receptor RXR-gamma (Mus musculus, UniProt P28705).
T5 sequence (P28705 whole entry): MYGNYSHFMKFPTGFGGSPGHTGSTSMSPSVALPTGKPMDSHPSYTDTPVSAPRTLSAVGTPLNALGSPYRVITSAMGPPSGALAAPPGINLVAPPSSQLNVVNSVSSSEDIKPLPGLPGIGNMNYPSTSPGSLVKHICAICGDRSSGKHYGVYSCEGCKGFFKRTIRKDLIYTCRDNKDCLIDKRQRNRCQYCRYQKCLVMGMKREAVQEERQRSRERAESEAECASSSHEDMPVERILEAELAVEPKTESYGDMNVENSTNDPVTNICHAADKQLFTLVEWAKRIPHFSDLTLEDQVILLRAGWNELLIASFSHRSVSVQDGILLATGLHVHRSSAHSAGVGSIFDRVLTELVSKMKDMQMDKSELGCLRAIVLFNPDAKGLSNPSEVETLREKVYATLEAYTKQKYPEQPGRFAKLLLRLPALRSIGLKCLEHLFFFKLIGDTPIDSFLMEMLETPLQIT
Nature of the assay: Transcriptional activation in CV-1 cells expressing Retinoid X receptor RXR gamma. The format is functional, cell-based. In a few lines:
as §2

The target in assay [10] is T6, Retinoic acid receptor RXR-gamma (Mus musculus) (UniProt P28705).
T6 sequence (whole entry): T5 sequence (P28705 whole entry)
As to the kind of experiment: Percent transcriptional activation relative to 9-cis RA in CV-1 cells expressing Retinoid X receptor RXR gamma. The format is functional, cell-based. In a few lines:
as §3

Assay [11] deals with T7, Retinoic acid receptor RXR-beta (Mus musculus, UniProt P28704).
T7 sequence (P28704 whole entry): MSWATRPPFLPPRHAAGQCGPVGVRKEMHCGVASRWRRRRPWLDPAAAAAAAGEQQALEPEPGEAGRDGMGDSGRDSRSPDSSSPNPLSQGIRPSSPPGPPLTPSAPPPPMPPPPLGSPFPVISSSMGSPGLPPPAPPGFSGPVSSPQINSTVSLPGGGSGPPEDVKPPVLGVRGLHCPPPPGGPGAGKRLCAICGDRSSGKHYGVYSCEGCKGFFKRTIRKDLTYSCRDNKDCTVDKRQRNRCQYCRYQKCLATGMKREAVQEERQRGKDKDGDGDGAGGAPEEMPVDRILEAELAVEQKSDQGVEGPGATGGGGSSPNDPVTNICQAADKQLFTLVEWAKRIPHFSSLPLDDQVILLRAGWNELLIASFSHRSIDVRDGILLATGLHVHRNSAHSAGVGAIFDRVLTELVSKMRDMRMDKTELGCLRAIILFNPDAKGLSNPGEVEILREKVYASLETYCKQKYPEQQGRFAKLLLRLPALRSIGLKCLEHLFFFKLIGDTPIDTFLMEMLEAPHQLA
As to the kind of experiment: Transcriptional activation in CV-1 cells expressing Retinoid X receptor RXR beta. Type of assay: functional, cell-based. In a few lines:
as §2

The target in assay [12] is T8, Retinoic acid receptor RXR-beta (Mus musculus) (UniProt P28704).
T8 sequence (whole entry): T7 sequence (P28704 whole entry)
As to the kind of experiment: Percent transcriptional activation relative to 9-cis RA in CV-1 cells expressing Retinoid X receptor RXR beta. The format is functional, cell-based. An outline of the steps:
as §3

Assay [13] in a line: Transcriptional activation in CV-1 cells expressing Retinoid X receptor RXR alpha. The format is functional, cell-based. In a few lines:
as §2

Assay [14] can be described thus: Percent transcriptional activation relative to 9-cis RA in CV-1 cells expressing Retinoid X receptor RXR alpha. The format is functional, Mus musculus. An outline of the steps:
as §3

Assay [15] is described as follows: The compound was evaluated for Tissue Transglutaminase induction. In a few lines: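 HEL cells ((1–2) × 10^5/mL) were exposed to 10 µM retinoid for 48 h, washed in PBS and sonicated in Tris/NaCl/EDTA/PMSF buffer (pH 7.4). TGase was measured as Ca2+-dependent [14C]putrescine incorporation into N,N-dimethylcasein, counting acid-insoluble radioactivity, with Lowry protein. Efficacy is expressed relative to maximal t-RA activity.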

As to `CC1=C(/C=C/C(C)=C\C=C\C(C)=C\C(=O)O)C(C)(C)CCC1` [ALITRETINOIN], the Inhibition turned out to be 15% in the assay on CC-1 [1]; 25% in the assay with Caov-3 cell line; 27% in the assay with SK-OV-3; 25% in the assay on SiHa; 25% in the assay with SCC-2; 24% with SCC-38. Also, the Inhibition with SW 962 worked out at 30%; in the assay on SW 954, 35%.
In the case of `CCOC(=O)c1ccc(OC(=O)c2cc3c(cc2C)N(C)CCC3(C)C)cc1`, the Inhibition was 20% in the assay with CC-1 [2]; 10% with Caov-3 cell line; 0% with SK-OV-3; 26% in the assay on SiHa; 20% in the assay with SCC-2; 20% in the assay with SCC-38. In addition, the Inhibition turned out to be 80% with SW 962 and 77% in the assay with SW 954. In addition, the EC50 in assay [3] was found to be 796 nM; in assay [5], 92 nM; in assay [7], 6 nM; in assay [9], 49 nM; in [11] it was 70 nM; in assay [13] it was 102 nM. Moreover, the Efficacy in assay [4] was 64%; in [6], 63%; in assay [8] it was 103%; in [10] it was 52%; in assay [12] it was 55%; in assay [14], 53%. Also, the Induction in assay [15] was 49.
With `CCOC(=O)c1ccc(OC(=O)c2ccc3c(c2)C(C)(C)CCN3C(C)C)cc1`, the Inhibition with CC-1 [2] came to 15%; in the assay with Caov-3 cell line, 13%; with SK-OV-3, 2%; in the assay with SiHa, 25%; in the assay on SCC-2, 24%; in the assay with SCC-38, 25%. The Inhibition with SW 962 was found to be 25%; in the assay with SW 954 it was 49%. For the same compound, the EC50 in assay [3] was found to be 217 nM; in assay [5], 41 nM; in [9], 27 nM; in [11] it was 47 nM; in assay [13], 12 nM. Moreover, the Efficacy in assay [4] is 59%; in assay [6], 71%; in assay [8], 0%; in [10], 47%; in assay [12], 45%; in assay [14], 62%. Besides, the Induction in [15] was 49.
As to `C/C(=C/c1ccc(C(=O)O)cc1)c1ccc2c(c1)C(C)(C)CCC2(C)C`, the Inhibition stood at 15% with Caov-3 cell line, 20% with SK-OV-3, 20% in the assay on SW 962 and 30% in the assay with SW 954.
As for `CCOC(=O)c1ccc(OC(=O)c2ccc3c(c2)C(C)(C)CCN3C)cc1`, the Inhibition was found to be 25% in the assay with CC-1 [2]; 0% in the assay on Caov-3 cell line; 0% in the assay with SK-OV-3; 40% in the assay on SiHa; 20% in the assay with SCC-2; 20% in the assay with SCC-38. Besides, the figures for the Inhibition in the assay on SW 962 and in the assay with SW 954 were 15% and 35%, respectively. In addition, the half-maximal effective concentration (EC50) in assay [3] is 1130 nM; in assay [5], 256 nM; in assay [9], 20 nM; in assay [11], 33 nM; in [13] it was 601 nM. Further, the Efficacy in assay [4] is 45%; in [6], 64%; in assay [8], 0%; in [10], 52%; in assay [12], 53%; in assay [14] it was 47%. The same compound registered an Induction in assay [15] of 37.
